This passage reports Activity and EC50 results from ChEMBL document CHEMBL4428057, “Discovery, Synthesis, and Evaluation of 2,4-Diaminoquinazolines as a Novel Class of Pancreatic β-Cell-Protective Agents against Endoplasmic Reticulum (ER) Stress” (J Med Chem, 2016).

As a reminder, the EC50 is the concentration that produces a half-maximal response.

Experiment [1] relates to INS1. Put plainly: Reversal of tunicamycin-induced suppression of MafA mRNA levels in rat INS-1 cells at 20 uM after 24 hrs by qRT-PCR method. It counts as functional, cell-based. The essentials: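 INS-1 cells (4×10^5/well, 6-well plates) given Tm 0.1 µg/mL ± compound 20 µM or DMSO for 24 h. INS1, INS2, PDX1 and MafA mRNA measured by qRT-PCR with rat primers. Means of 3 replicate wells, representative of 3 independent experiments; SD.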

Experiment [2] concerns INS1. In words: Protection against tunicamycin induced endoplasmic reticulum stress in rat INS-1 cells assessed as increase in cell viability after 3 days by CellTiter-Glo assay. It counts as functional, cell-based. The conditions noted are these: INS1, 72 h. The essentials: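 INS-1 cells at 3×10^3/well (384-well) co-treated with Tm 0.1 µg/mL and compound for 72 h; CellTiter-Glo ATP luminescence. Activity is % rescue, with Tm alone = 0% and DMSO without Tm = 100%. EC50 from ten 2-fold serial dilutions by curve fit; triplicate.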
In general terms: ATP-based viability assays read luminescence as a measure of living cells.

Active and inactive are the calls of the source. The rule behind the calls is not given here.

Regarding `COc1ccc(CNc2nc(N3CCCCC3CO)nc3ccccc23)cc1` (racemic), in experiment [1], the result was Active. The EC50 in experiment [2] amounted to 560 nM.
